In the array DNA melting data of Ke et al. (doi:10.1101/2024.01.08.574731):

Assays:
[1] = melting temperature; fluorescence melt of hairpins on a sequencing array, two-state fit, raised by 9.35 °C to match UV melts; conditions: sodium 0.088 M
Summary of the method: (§1)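 In 50 mM Na-HEPES pH 8.0 containing 25 mM NaCl, hairpins from the library on a sequenced MiSeq flow cell were imaged for Cy3 fluorescence at 2.5 °C steps up to 60 °C, with Cy3 and quencher oligos annealed. After normalisation to pre-quench Cy3 and to control constructs, two-state fits with bootstrapping gave melting temperature and folding enthalpy. Four replicates were combined by inverse-variance weighting, and fitted temperatures were shifted up by 9.35 °C to match UV melts.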

[2] = folding enthalpy; higher = less favourable; fluorescence melt of hairpins on a sequencing array, two-state fit; conditions: sodium 0.088 M
Summary of the method: as §1

Sequence	Tm [1]	folding enthalpy [2]
GCCGCAGGAAACCGCAGC ((.((.(....).)).))	31.2 °C	-9.87 kcal/mol
GCGTGCGAAAGCACACGC ((((((....)))..)))	64.5 °C	-15 kcal/mol
GGTAAAGGAAACCTTACC (((((.(....).)))))	35.5 °C	-22 kcal/mol
GCAGTGCGAAAGCAGGGC ((..(((....)))..))	58.4 °C	-21.6 kcal/mol
GGATCACGAAAGTGTCC (((.(((....))))))	49.8 °C	-25.4 kcal/mol
GAGGATGGAAACATCCCC (.(((((....))))).)	42.8 °C	-11.5 kcal/mol
GAGGGCGAAAGCCGACTC ((((((....)))..)))	44.6 °C	-13 kcal/mol
GATTGTGGAAACATAATC ((((.((....)).))))	36.1 °C	-27.3 kcal/mol
GCCATCGAAAGATTGGGC ((((((....)))..)))	44.1 °C	-26.8 kcal/mol
CGTGGCGGAAACGCACG (((.(((....))))))	53.7 °C	-26.5 kcal/mol
GTTCCCGAAAGGGGAAAC ((((((....)))..)))	37.2 °C	-11.8 kcal/mol
GCCATCGAAAGATCCGGC ((((((....)))..)))	33.2 °C	-19.6 kcal/mol
GACGCCGAAAGGCCAGTC ((((((....)))..)))	40.7 °C	-15 kcal/mol
GAATTAGAAATAATTC ((((((....))))))	33.3 °C	-18.5 kcal/mol
GGTACGGGAAACCGCACC (((.(((....))).)))	50.5 °C	-28.6 kcal/mol
GCGTTGCGAAAGCTATGC ((.(.((....)).).))	48.6 °C	-23.7 kcal/mol
ATAGTGAAAACTAT (((((....)))))	30.4 °C	-12.8 kcal/mol
GTACCAGGAAACCGGTAC (((((.(....).)))))	46.9 °C	-35.7 kcal/mol
GTTGGCGAAAGCCGTAAC ((((((....)))..)))	33.4 °C	-9.54 kcal/mol
GATCGGGTCTCCGATC ((((((....))))))	59.1 °C	-41.2 kcal/mol
GGTAATCGAAAGATGACC (((.(((....))).)))	47.5 °C	-33.9 kcal/mol
GCCTGGCGAAAGCCCTGC ((..(((....)))..))	32.6 °C	-12.2 kcal/mol
GTTTAACCGAAAGGTAAC (((..(((....))))))	29.7 °C	-10.4 kcal/mol

Sequence	Tm [1]	folding enthalpy [2]
GAGCGCGGAAACGCGTTC ((.((((....)))).))	57.4 °C	-16.9 kcal/mol
GGTAAACGAAAGTTAACC (((.(((....))).)))	43.2 °C	-30.5 kcal/mol
GCAGAGGGAAACCTCCAC (..((((....))))..)	25.4 °C	-13.7 kcal/mol
GTGTGCGAAAGCAGTCAC ((((((....)))..)))	38.5 °C	-16.5 kcal/mol
GGAGGCGAAAGCCTGTCC ((((((....)))..)))	38 °C	-8.31 kcal/mol
GATCGCTTGTGCGATC ((((((....))))))	68 °C	-21.5 kcal/mol
GATCGACATTTCGATC ((((((....))))))	50.8 °C	-38.6 kcal/mol
GAGCCCGGAAACGGGCCC (.(((((....))))).)	49.7 °C	-7.26 kcal/mol
GATCAAGCCTTGATC ((((((...))))))	44.1 °C	-26.1 kcal/mol
GCGCTGCGAAAGCCGAGC ((.(.((....)).).))	50.8 °C	-23.2 kcal/mol
GCACACGAAAGTGCTTGC ((((((....)))..)))	53.6 °C	-20.8 kcal/mol
GGCCTGACGAAAGTCGCC (((..(((....))))))	44 °C	-16.3 kcal/mol
GCTGACGAAAGTCGGAGC ((((((....)))..)))	45.7 °C	-16.5 kcal/mol
GCTCTCGAAAGAGGCAGC ((((((....)))..)))	42.3 °C	-15.5 kcal/mol
GATCGATACATCGATC ((((((....))))))	55.9 °C	-46.2 kcal/mol
GGAAAGCGAAAGCTTCC (((.(((....))))))	53.7 °C	-18.1 kcal/mol
GGTAACGAAAGTTGTACC ((((((....)))..)))	34.8 °C	-17.5 kcal/mol
GATCGGTGAGCCGATC ((((((....))))))	60.8 °C	-48.6 kcal/mol
GGTGGTGGAAACACTACC (((.(((....))).)))	52.9 °C	-29.8 kcal/mol
GTGAGAGGAAACTCTCAC (((((((....)))))))	61.7 °C	-41.8 kcal/mol
GTAAACGAAAGTTCTTAC ((((((....)))..)))	24.7 °C	-11 kcal/mol
GCCAAGGAAACTTGGC ((((((....))))))	62.9 °C	-38.2 kcal/mol
GGCCGCGAAAGCGTAGCC ((((((....)))..)))	61 °C	-22.5 kcal/mol

Sequence	Tm [1]	folding enthalpy [2]
CATGAGAAATCATG (((((....)))))	43.9 °C	-13.9 kcal/mol
GTGTCACCGAAAGGTCAC (((..(((....))))))	38.2 °C	-20.5 kcal/mol
GGCATACGAAAGTAGGCC (((.(((....))).)))	63.4 °C	-47.1 kcal/mol
GATCAGTAACTGATC ((((((...))))))	47.9 °C	-37.8 kcal/mol
GCTAAGCGAAAGCTAGC (((.(((....))))))	56.1 °C	-31.8 kcal/mol
GGATCCGAAAGGACTTCC ((((((....)))..)))	37.5 °C	-19.5 kcal/mol
GAAACCGAAAGGTTGTTC ((((((....)))..)))	36.8 °C	-13.7 kcal/mol
GATAGCGGAAACGTTATC ((((.((....)).))))	42.3 °C	-34.8 kcal/mol
GCAAAGCGAAAGCTACGC ((..(((....)))..))	40.8 °C	-11 kcal/mol
GTCGATCGAAAGATAGAC (((.(((....))).)))	50.4 °C	-42.7 kcal/mol
GCCTTCGGAAACGGAGGC ((((.((....)).))))	58.6 °C	-40.4 kcal/mol
GCATCAGAAATGATGC ((((((....))))))	57.9 °C	-38.7 kcal/mol
GATCCGATTACGGATC ((((((....))))))	58.4 °C	-34.2 kcal/mol
GATCACTTTCGTGATC ((((((....))))))	56.4 °C	-36.8 kcal/mol
CGAGCCGGAAACGGATCG (((.(((....))).)))	61.7 °C	-41.2 kcal/mol
CCTTAGAAATAAGG (((((....)))))	28.6 °C	-10.5 kcal/mol
GATCTTGAAGAAGATC ((((((....))))))	44.3 °C	-25.9 kcal/mol
GACTAGGGAAACCTGGTC (((.(((....))).)))	46.7 °C	-35.7 kcal/mol
GCTTTGCGAAAGCAGCGC ((..(((....)))..))	48.6 °C	-16.7 kcal/mol
CGTTCGGAAACGAAAACG ((((((....)))..)))	34.9 °C	-24.8 kcal/mol
GGCTCGTCGAAAGACGCC (((..(((....))))))	42 °C	-9.65 kcal/mol
GATCCGATACCGGATC ((((((....))))))	57 °C	-29.9 kcal/mol
GCTCGGCGAAAGCGTAGC (((..((....))..)))	39.3 °C	-12.9 kcal/mol

Sequence	Tm [1]	folding enthalpy [2]
GTAGTTGGAAACAGCTAC ((((.((....)).))))	42.9 °C	-29.4 kcal/mol
GGGACTCGAAAGAGCCCC (((.(((....))).)))	57.1 °C	-34.6 kcal/mol
GGCGAGCGAAAGCTGCC (((.(((....))))))	66.9 °C	-27.6 kcal/mol
GGGACTTCGAAAGAACCC (((..(((....))))))	29.8 °C	-5.69 kcal/mol
GGGCATCCGAAAGGACCC (((..(((....))))))	38.6 °C	-18.3 kcal/mol
GTCATCGAAAGATGGGAC ((((((....)))..)))	34.1 °C	-14.4 kcal/mol
GTAATGGAAACATTAC ((((((....))))))	46.7 °C	-31.7 kcal/mol
GTATCTCGAAAGAGTAC (((.(((....))))))	39.7 °C	-23.5 kcal/mol
GGAACTGGAAACAGCTCC (((.(((....))).)))	42.5 °C	-28.5 kcal/mol
GATCGTCCGAACGATC ((((((....))))))	55.2 °C	-39.2 kcal/mol
GGAAATACGAAAGTATCC (((..(((....))))))	30.8 °C	-11.3 kcal/mol
GGGCGCCGAAAGGCCCCC (((.(((....))).)))	65.5 °C	-14 kcal/mol
GGCCACGAAAGTGTGCC ((((((....))).)))	64 °C	-25.9 kcal/mol
GCGAACGGAAACATTCGC (((((.(....).)))))	48.2 °C	-32.7 kcal/mol
GCTTCAGGAAACTGAAAC (.(((((....))))).)	31.5 °C	-15 kcal/mol
GGTTTGCGAAAGCAACC (((.(((....))))))	52.4 °C	-17.2 kcal/mol
GTCTCATCGAAAGATGAC (((..(((....))))))	35.4 °C	-10.9 kcal/mol
GTACCCGAAAGGGCTTAC ((((((....)))..)))	27.1 °C	-11.2 kcal/mol
TTCATGAAAATGAA (((((....)))))	28.9 °C	-9.75 kcal/mol
GCCGCCGAAAGGCGTGGC ((((((....)))..)))	60.1 °C	-12.6 kcal/mol
GCTATGCGAAAGCAACGC ((..(((....)))..))	39.1 °C	-10.5 kcal/mol
GGCTGTCGAAAGACCGCC (((.(((....))).)))	56.6 °C	-36.6 kcal/mol
GCGTAAAGACGC ((((....))))	46.9 °C	-17.8 kcal/mol
